The record followed here is ChEMBL document CHEMBL4680103, “In Vitro and in Vivo Anti-Trypanosoma cruzi Activity of New Arylamine Mannich Base-Type Derivatives” (J Med Chem, 2016).

Activity calls are given as the source filed them. No cut-off for these calls is given here.

In assay [1] the test system is Trypanosoma cruzi. Nature of the assay: Antitrypanosomal activity against Trypanosoma cruzi Arequipa trypomastigote froms infected in mouse blood incubated for 24 hrs by Neubauer chamber based assay. In kind it is functional, organism-based. An outline of the steps: (§1)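 Mouse blood taken at peak parasitemia (day 7) was diluted with uninfected blood to 4×10^6 trypomastigotes/mL, then 1:2 in RPMI 1640. Drugs from DMSO stocks were added at 1, 10, 25, 50 and 100 µM and incubated 24 h at 4–8 °C. Parasites were counted in a Neubauer chamber in triplicate. IC50 was calculated versus control.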

For assay [2], the system named is Trypanosoma cruzi. Nature of the assay: Antitrypanosomal activity against Trypanosoma cruzi Arequipa epimastigote forms incubated for 72 hrs by hemocytometry. Format: functional, organism-based. The procedure, abridged:
(§2)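 Epimastigotes grown in MTL medium with 10% inactivated FBS at 28 °C. Compounds were dissolved in DMSO (0.01% v/v) and added at 0.1–100 µM for 72 h. Parasites were counted in a Neubauer chamber. IC50 (50% growth inhibition) was derived by linear regression of Kc values. Values are averages of four determinations.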

In assay [3] the test system is Trypanosoma cruzi. Nature of the assay: Antitrypanosomal activity against Trypanosoma cruzi Tulahuen epimastigote forms incubated for 72 hrs by hemocytometry. In kind it is functional, organism-based. The procedure, abridged:
as §2

For assay [4], the system named is Trypanosoma cruzi. Nature of the assay: Antitrypanosomal activity against Trypanosoma cruzi SN3 trypomastigote froms infected in mouse blood incubated for 24 hrs by Neubauer chamber based assay. In kind it is functional, organism-based. The procedure, abridged: as §1
For assay [5], the system named is Trypanosoma cruzi. Nature of the assay: Antitrypanosomal activity against Trypanosoma cruzi SN3 amastigote forms infected in African green monkey Vero cells incubated for 72 hrs by Giemsa staining based micrscopy. Format: functional, organism-based. An outline of the steps:
(§3)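 Vero cells (RPMI, 10% inactivated FBS, 37 °C, 5% CO2) were seeded at 1×10^4/well on coverslips and cultured 2 days. They were infected 24 h with metacyclic forms at 10:1. After washing off free parasites, drugs were added at 0.1–100 µM for 72 h. Slides were methanol-fixed and Giemsa-stained; amastigotes were counted in 200 host cells versus untreated. IC50 was calculated.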

Assay [6] has as its system Trypanosoma cruzi. Nature of the assay: Antitrypanosomal activity against Trypanosoma cruzi Arequipa amastigote forms infected in African green monkey Vero cells incubated for 72 hrs by Giemsa staining based micrscopy. Format: functional, organism-based. An outline of the steps:
as §3

In assay [7] the test system is Vero. Nature of the assay: Cytotoxicity in African green monkey Vero cells incubated for 72 hrs. In kind it is cell-based. Particulars: Chlorocebus sabaeus.
For assay [8], the system named is Trypanosoma cruzi. Nature of the assay: Antitrypanosomal activity against Trypanosoma cruzi Tulahuen trypomastigote froms infected in mouse blood incubated for 24 hrs by Neubauer chamber based assay. In kind it is functional, organism-based. An outline of the steps: as §1
The subject of assay [9] is Trypanosoma cruzi. Nature of the assay: Antitrypanosomal activity against Trypanosoma cruzi SN3 epimastigote forms incubated for 72 hrs by hemocytometry. In kind it is functional, organism-based. Particulars: SN3, 72 h. An outline of the steps:
as §2

In assay [10] the test system is Trypanosoma cruzi. Nature of the assay: Antitrypanosomal activity against Trypanosoma cruzi Tulahuen amastigote forms infected in African green monkey Vero cells incubated for 72 hrs by Giemsa staining based micrscopy. Format: functional, organism-based. The procedure, abridged:
as §3

Assay [11] relates to Trypanosoma cruzi. Nature of the assay: Antitrypanosomal activity against Trypanosoma cruzi infected in African green monkey Vero cells assessed as reduction in infection rate measured up to 10 days by Giemsa staining based hemocytometry. Format: functional. Particulars: time day <=10. An outline of the steps:
(§4)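 Vero cells infected with metacyclic forms (10:1) were exposed to one concentration per compound immediately after infection for 12 h at 37 °C, 5% CO2. After washing, cultures were kept 10 days with fresh medium every 48 h. Every 48 h, % infected cells and amastigotes per infected cell (200 Giemsa-stained cells) and medium trypomastigotes (Neubauer) were scored. Means of three experiments.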

Assay [12] relates to Trypanosoma cruzi. Nature of the assay: Antitrypanosomal activity against Trypanosoma cruzi Arequipa trypomastigotes infected in BALB/c mouse assessed as reduction in mouse mortality measured during acute phase (days 0 to 40 post infection) at 50 to 100 mg/kg, po dosed on alternating days (7 to 15 days post infection). Format: functional, organism-based. Particulars: dose 50-100 mg/kg.

In assay [13] the test system is Trypanosoma cruzi. Nature of the assay: Antitrypanosomal activity against Trypanosoma cruzi infected in African green monkey Vero cells assessed as reduction in number of trypomastigotes measured up to 10 days by Giemsa staining based hemocytometry. In kind it is functional. Particulars: time day <=10. The procedure, abridged:
as §4

The subject of assay [14] is Trypanosoma cruzi. Nature of the assay: Antitrypanosomal activity against Trypanosoma cruzi Arequipa trypomastigotes infected in BALB/c mouse assessed as reduction in parasitemia measured during acute phase (days 0 to 40 post infection) at 50 to 100 mg/kg, po dosed on alternating days (7 to 15 days post infection). Particulars: dose 50-100 mg/kg. In kind it is functional, organism-based. An outline of the steps:
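Female BALB/c mice (8–10 weeks, 25–30 g; groups of six) were infected i.p. with 5×10^5 Arequipa blood trypomastigotes. Dosing was oral, 50 or 100 mg/kg/day, on 5 alternating days (days 7–15 pi), alongside untreated and reference-drug groups. Parasitemia was counted in 5 µL mandibular-vein blood by Neubauer chamber through day 40 pi. Data are means ± SD of six mice.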

Assay [15] concerns Trypanosoma cruzi. Nature of the assay: Antitrypanosomal activity against Trypanosoma cruzi infected in African green monkey Vero cells assessed as reduction in number of amastigotes per infected cell measured up to 10 days by Giemsa staining based hemocytometry. Format: functional. Particulars: time day <=10. The procedure, abridged:
as §4

Assay [16] concerns Trypanosoma cruzi. Nature of the assay: Antitrypanosomal activity against Trypanosoma cruzi Arequipa trypomastigotes infected in BALB/c mouse assessed as reduction in splenomegaly by measuring weight percent of spleens […] at 100 mg/kg, po dosed on alternating days (7 to 15 days post infection) by PCR analysis (reference value: 1.603%). In kind it is functional.

As to `O=C(CCN1CCN(c2ccc(C(F)(F)F)cc2)CC1)c1ccc2ccccc2c1`, the IC50 (in general, the concentration that inhibits the measured activity by half) in [1] came to 8.3 µM; in [2], 1.23 µM; in assay [3], 4.2 µM; in assay [4], 36.5 µM; in [5] it was 8.3 µM; in [6], 2.6 µM. In addition, the half-inhibitory concentration (IC50) stood at 30.1 µM in [7], 6.6 µM in [8], 15.3 µM in assay [9] and 20.5 µM in assay [10].
Turning to `O=C(CCN1CCN(c2ccc(C(F)(F)F)cc2)CC1)c1csc2ccccc12`, the 50% inhibitory concentration (IC50) in [1] amounted to 32.3 µM; in assay [2], 21.9 µM; in assay [3], 48.2 µM; in assay [4] it was 43.2 µM; in assay [5], 21.4 µM; in assay [6], 19.3 µM. For the same compound, the IC50 in assay [7] was determined as 237 µM; in assay [8] it was 6.6 µM; in assay [9], 40.6 µM; in assay [10], 8.1 µM.
For the compound `O=C(CCN1CCN(c2ccc(F)cc2)CC1)c1ccc2ccccc2c1`, the IC50 in [1] was determined as 24.6 µM; in [2] it was 49 µM; in assay [3], 27.6 µM; in assay [4], 10.7 µM; in [5] it was 12.4 µM; in assay [6] it was 23.9 µM. In addition, the half-maximal inhibitory concentration (IC50) worked out at 103 µM in assay [7], 25.5 µM in assay [8], 24.1 µM in [9] and 20.3 µM in [10].
Turning to `O=C(CCN1CCN(Cc2ccccc2)CC1)c1csc2ccccc12`, the IC50 in assay [1] was 43.3 µM; in assay [2] it was 29.7 µM; in assay [3] it was 30.1 µM; in [4] it was 20.8 µM; in assay [5], 18.7 µM; in assay [6], 31.7 µM. Also, the concentration for half-maximal inhibition (IC50) came to 130 µM in assay [7], 32.3 µM in [8], 42.5 µM in assay [9] and 21.7 µM in [10].
As for `O=C(CCN1CCN(c2ccc(C(F)(F)F)cc2)CC1)c1ccc2c(c1)OCO2`, the IC50 in assay [1] was 21.8 µM; in assay [2], 50.6 µM; in assay [3], 21.8 µM; in assay [4], 14.2 µM; in [5] it was 13 µM; in assay [6] it was 27.9 µM. Also, the IC50 in assay [7] came to 48.7 µM; in assay [8] it was 23.7 µM; in [9] it was 17.8 µM; in assay [10], 17.6 µM.
As for `O=C(CCN1CCN(c2ccc([N+](=O)[O-])cc2)CC1)c1csc2ccc(F)cc12`, the IC50 in assay [1] came out at 43.3 µM; in assay [2], 36.6 µM; in assay [3], 48.1 µM; in assay [4], 4.1 µM; in assay [5] it was 16.3 µM; in [6], 19.8 µM. The IC50 in [7] was 554 µM; in assay [8], 52.4 µM; in assay [9], 39.4 µM; in assay [10], 8.8 µM.
Take `O=C(CCN1CCN(c2ccc([N+](=O)[O-])cc2)CC1)c1ccc2c(c1)OCO2`: the IC50 in assay [1] is 0.58 µM; in assay [2], 1.4 µM; in assay [3], 15.6 µM; in assay [4], 50.9 µM; in assay [5], 11.4 µM; in assay [6], 1.2 µM. Besides, the half-inhibitory concentration (IC50) in assay [7] came to 276 µM; in assay [8], 0.08 µM; in assay [9], 18.8 µM; in assay [10], 11.6 µM.
In the case of `O=C(CCN1CCN(Cc2cccc(F)c2)CC1)c1csc2ccccc12`, the IC50 in assay [1] stood at 39.5 µM; in assay [2], 86.7 µM; in assay [3] it was 28.9 µM; in assay [4], 86.3 µM; in assay [5] it was 32 µM; in assay [6], 22.6 µM. Also, the half-inhibitory concentration (IC50) was found to be 70.8 µM in [7], 27.3 µM in assay [8], 53.9 µM in assay [9] and 20 µM in assay [10].
Consider `O=C(CCN1CCN(c2ccc(Cl)cc2)CC1)c1ccsc1`, for which the IC50 is 46.9 µM in [1]; 14.1 µM in assay [2]; 28 µM in assay [3]; 21.8 µM in assay [4]; 16.3 µM in assay [5]; 10 µM in assay [6]. The IC50 is 65.8 µM in [7], 22.3 µM in [8], 24.1 µM in assay [9] and 7.7 µM in assay [10].
In the case of `O=C(CCN1CCN(c2ccc(Cl)cc2)CC1)c1ccc2c(c1)OCO2`, the 50% inhibitory concentration (IC50) in [1] was 46.3 µM; in [2], 2.5 µM; in assay [3], 69.1 µM; in assay [4], 16.8 µM; in assay [5], 6.2 µM; in assay [6], 1.7 µM. Also, the IC50 was found to be 0.3 µM in assay [7], 29.3 µM in [8], 12.6 µM in assay [9] and 11.2 µM in assay [10].
As for `O=C(CCN1CCN(c2ccc(Cl)cc2)CC1)c1csc2ccccc12`, the IC50 in [1] worked out at 31.4 µM; in assay [2], 30.6 µM; in [3], 42.3 µM; in [4], 43.2 µM; in assay [5], 26.3 µM; in assay [6], 25.3 µM. For the same compound, the half-maximal inhibitory concentration (IC50) in [7] worked out at 157 µM; in [8] it was 12.8 µM; in assay [9], 23.6 µM; in [10] it was 10.1 µM.
For the compound `COc1cc(Cl)ccc1N1CCN(CCC(=O)c2cc(C)sc2C)CC1`, the half-inhibitory concentration (IC50) came out at 0.7 µM in assay [1]; 2.5 µM in assay [2]; 4.7 µM in assay [3]; 37.5 µM in [4]; 24.2 µM in [5]; 0.8 µM in [6]. In addition, the IC50 in assay [7] is 138 µM; in assay [8], 2.3 µM; in [9], 21.2 µM; in assay [10], 2 µM.
`O=C(CCN1CCN(c2ccc([N+](=O)[O-])cc2)CC1)c1ccc2ccccc2c1`: the IC50 was 3.9 µM in assay [1]; 3.4 µM in assay [2]; 6.9 µM in assay [3]; 26.4 µM in assay [4]; 20.3 µM in assay [5]; 5.4 µM in assay [6]. Further, the IC50 worked out at 74.3 µM in assay [7], 6.9 µM in [8], 27.7 µM in assay [9] and 8.6 µM in assay [10].
In the case of `O=C(CCN1CCN(c2ccc(F)cc2)CC1)c1ccc2c(c1)OCO2`, the IC50 came out at 34.6 µM in assay [1]; 97 µM in [2]; 200 µM in [3]; 63.4 µM in assay [4]; 14.8 µM in assay [5]; 22.4 µM in [6]. Further, the 50% inhibitory concentration (IC50) in [7] was 323 µM; in [8] it was 56.3 µM; in assay [9], 17.6 µM; in [10], 22.3 µM.
`O=C(CCN1CCN(c2ccc(Cl)cc2)CC1)c1csc2ccc(F)cc12`: the IC50 in [1] was determined as 9.6 µM; in assay [2], 28.5 µM; in [3], 9.6 µM; in assay [4], 19.6 µM; in assay [5], 17.6 µM; in [6], 13.2 µM. The 50% inhibitory concentration (IC50) in assay [7] was found to be 246 µM; in [8], 21.8 µM; in [9], 30.1 µM; in assay [10], 14.8 µM.
Regarding `O=C(Cn1ccnc1[N+](=O)[O-])NCc1ccccc1` [BENZNIDAZOLE], the “inhibition (INH)” value in assay [11] is 22%; in [13] it was 20%; in assay [15] it was 30%. For the same compound, the IC50 in assay [1] turned out to be 12.6 µM; in assay [4] it was 6.2 µM; in [6], 23.7 µM; in assay [8] it was 12.8 µM; in assay [10], 21.7 µM. The outcome in assay [12] and in assay [14] was Active. For the same compound, the Spleen weight percent in assay [16] was determined as 0.837%.
